Published values from different studies.
Read-out: metabolic stability
Host: human

Structure (SMILES)	system	conditions	half-life
CO[C@@H](C[C@H]1C(C)=CC[C@@H]2[C@]3(C)C[C@H](O[C@@H]4O[C@@H](C)[C@H](OC(=O)c5cccc(O)c5)[C@@H](O[C@@H]5O[C@H](CO)[C@@H](O)[C@H](O)[C@H]5NC(C)=O)[C@H]4O)[C@@H](O)C(C)(C)[C@H]3CC[C@]21C)[C@H](N)C(=O)O.O=C(O)C(F)(F)F	hepatocytes	1 µM	> 360 min
CC[C@@H]1C=CC(=O)O[C@@H]1C[C@@H](OC)[C@H](C)[C@H](OC)[C@@H](C)Cc1ccc(F)cc1	liver microsomes		< 2.3 min
CC(C)NCC(O)COc1cccc2ccccc12 (stereo not shown)	liver microsomes	1 µM, pH 7.4	58.6 min
CCCCOC(=O)NS(=O)(=O)c1sc(CC(C)C)cc1-c1cccc2c1CN(C(C)=O)C2	liver microsomes	1 µM, pH 7.4	15 min
C[C@H](CCCOc1cccc(CO)c1)[C@H]1CC[C@H]2[C@@H]3CC=C4C[C@@H](O)CC[C@]4(C)[C@H]3CC[C@]12C	liver microsomes	1 µM, pH 7.4	330 min
CCCCOC(=O)NS(=O)(=O)c1sc(CC(C)C)cc1-c1ccc(OC(F)(F)F)c(Cn2ccnc2)c1	liver microsomes	1 µM, pH 7.4	10 min
CCS(=O)(=O)Nc1cccc(-c2cn(C)c(=O)c3ccccc23)c1	liver microsomes		315 min
CNS(=O)(=O)Cc1ccc2[nH]cc(CCN(C)C)c2c1	hepatocytes	5 µM	448 min
CC(C)(C)c1ccc(O)c(CN(Cc2cc(C(C)(C)C)ccc2O)C2CCC(NC(N)=O)CC2)c1 (stereo not shown)	liver microsomes	1 µM, pH 7.4	39.8 min
CCCCOC(=O)NS(=O)(=O)c1sc(CC(C)C)cc1-c1ccc2c(c1)CN(C(C)=O)CC2	liver microsomes	1 µM, pH 7.4	5.4 min
O=C(NC1CCC1)c1ccc2nc(-c3cccc(NS(=O)(=O)NCCN4CCCCC4)c3)cn2c1	liver microsomes	1 µM	21 min
CC[C@@H]1C=CC(=O)O[C@@H]1C[C@@H](O)[C@H](C)[C@H](O)[C@@H](C)Cc1ccc(F)cc1	liver microsomes		< 7.7 min
O=C(c1ccc(F)cc1)C1CCN(CCn2c(=O)[nH]c3ccccc3c2=O)CC1	liver microsomes		38.8 min
CCNc1nc2c(c(N3CC(=O)Nc4cc(OC)ccc43)n1)CCC2	liver microsomes		16.7 min
Cc1ccc(S(=O)(=O)Nc2cccc(-c3nnn[nH]3)c2)cc1C	liver microsomes		2 min
COc1ccc(CNc2c(CO)cnc3c(C4CC4)cc(C#N)cc23)cc1Cl	liver microsomes		19.5 min
O=C(CC1Cc2ccccc2C1)N[C@H](CN1CCCC1)[C@H](O)c1ccc(OC(F)(F)F)cc1	liver microsomes	1 µM, pH 7.4	84 min
CCSC1CC(=O)C(C)(CCC(=O)Nc2c(O)ccc(C(=O)O)c2O)C2C3CC4CC12CC4(C)O3 (stereo not shown)	liver microsomes		22 min
O=C(N[C@H](Cc1c[nH]c2ccccc12)C(=O)Nc1ccncc1)c1ccc(-c2ccc(F)c(F)c2)cc1F	liver microsomes		18 min
CC(C)(C)C[C@@H]1N[C@@H](C(=O)N[C@H]2C[C@@](C)(O)C2)[C@H](c2cccc(Cl)c2F)[C@]12C(=O)Nc1cc(Cl)ccc12	liver microsomes		> 60 min
O=C(OC(C(F)(F)F)C(F)(F)F)N1CCc2ccccc2C1	liver microsomes		21 min
CCOC(=O)NS(=O)(=O)c1sc(CC(C)C)cc1-c1ccc2c(c1)CN(C(=O)OCC)C2	liver microsomes	1 µM, pH 7.4	2.3 min
Cc1cnc(Nc2ccc(C(=O)NC3CCNCC3)c(F)c2)nc1Nc1cc(NS(=O)(=O)C(C)(C)C)cc(C(=O)NCCOCCOCCOCCC(=O)N2CCC(NC(=O)c3ccc(Nc4ncc(C)c(Nc5ccc(Cl)c(NS(=O)(=O)C(C)(C)C)c5)n4)cc3F)CC2)c1	liver microsomes		8.2 min
COc1ccc([C@@H]2Sc3ccccc3N(CCN(C)C)C(=O)[C@@H]2OC(C)=O)cc1	hepatocytes	1 µM	91.8 min
CCCCCCCc1c(C)nc2cc(OC)ccc2c1O	liver microsomes	1 µM	10.2 min
Cc1ccc(S(=O)(=O)Nc2cccc(-c3nnn[nH]3)c2)cc1C(F)(F)F	liver microsomes		4 min
Cc1cccc(-n2ncc(Br)c(Br)c2=O)c1	liver microsomes		7.1 min
O=C1CCN(C(=O)Nc2ccc(F)c(C(F)F)c2)[C@@H]2CCCC[C@H]12	liver microsomes		> 56 min
